Test results taken from ChEMBL document CHEMBL1135330, “Synthesis and evaluation of 4-hydroxyphenylacetic acid amides and 4-hydroxycinnamamides as antioxidants” (Bioorg Med Chem Lett, 2002).

Columns and labels:
Rattus norvegicus [1] = species: Rattus norvegicus; assay: Neuroprotective action was estimated in terms of its inhibitory concentration against [Fe2+]/AA- induced toxicity; type: functional
Method in brief: (§1)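 Primary rat cortical cultures at 12–14 days in vitro were HBSS-washed and exposed for 2 h to Fe2+ (100 μM)/ascorbic acid (25 μM), with compound at various concentrations present during the insult. Cultures were then washed and held in MEM plus 21 mM glucose at 37 °C, 5% CO2.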

Rattus norvegicus [2] = species: Rattus norvegicus; assay: Compound was tested for its DPPH radical scavenging activity in rat brain homogenates; type: functional
Rattus norvegicus [3] = species: Rattus norvegicus; assay: Compound was tested for its inhibitory concentration against formation of lipid peroxides in rat brain homogenates by thiobarbituric acid reactive substances (TBARS) assay according to the method of Stocks.; type: functional
Method in brief: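 Lipid peroxidation was run on rat brain homogenate (pH 7.4) supernatant after 1000 × g for 10 min. It was started with 0.02 mM FeCl2 and 0.25 mM ascorbic acid for 30 min at 37 °C and stopped with perchloric acid. After re-centrifugation, the supernatant was reacted with 0.5% TBA at 80 °C for 1 h, cooled, and read at 532 nm.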

Rattus norvegicus [4] = species: Rattus norvegicus; assay: Compound was evaluated for its inhibitory concentration against hydrogen peroxide- induced oxidative neuronal damage in primary cultured rat cortical cells; type: functional, cell-based
Method in brief: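 Cortical cultures from rat, 12–14 days in vitro, were HBSS-washed and exposed to H2O2 for 5 min, with compound at various concentrations present during the exposure. Cultures were then washed and kept in MEM plus 21 mM glucose at 37 °C, 95% air/5% CO2.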

Rattus norvegicus [5] = species: Rattus norvegicus; assay: Compound was evaluated for its inhibitory concentration against [Fe2+]/AA- induced oxidative neuronal damage in primary cultured rat cortical cells; type: functional, cell-based; method in brief: as §1
Rattus norvegicus [6] = species: Rattus norvegicus; assay: Compound was evaluated for its inhibitory concentration against X/XO- induced oxidative neuronal damage in primary cultured rat cortical cells; type: functional, cell-based
Method in brief: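 Primary rat cortical cultures at 12–14 days in vitro were washed with HBSS and exposed for 10 min to xanthine (0.5 mM)/xanthine oxidase (10 mU/mL), with compound at various concentrations present during the insult. They were then washed and kept in MEM plus 21 mM glucose at 37 °C, 5% CO2.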

Rattus norvegicus [7] = species: Rattus norvegicus; assay: Neuroprotective action was estimated in terms of its inhibitory concentration against superoxide and hydroxyl radicals measured by the leakage of cytoplasmic enzyme lactate dehydrogenase (LDH).; type: functional
Rattus norvegicus [8] = species: Rattus norvegicus; assay: Neuroprotective action was estimated in terms of its inhibitory concentration against superoxide and hydroxyl radicals measured by the leakage of cytoplasmic enzyme lactate dehydrogenase (LDH); found highly potent; type: functional

IC50 (Rattus norvegicus [2]) [µM]	IC50 (Rattus norvegicus [3]) [µM]	IC50 (Rattus norvegicus [7]) [nM]	IC50 (Rattus norvegicus [8]) [nM]	Structure (SMILES)	IC50 (Rattus norvegicus [1]) [µM]	IC50 (Rattus norvegicus [4]) [µM]	IC50 (Rattus norvegicus [5]) [µM]	IC50 (Rattus norvegicus [6]) [µM]
162	9.28			CCCCOc1cc(CC(=O)NCCCc2ccc(C)c(C)c2)ccc1O	4.2			
34.3	1.11			Cc1ccc(CCCNC(=O)/C=C/c2ccc(O)c(O)c2)cc1C		5.91	23.7	2.54
179	25.9			COc1cc(CC(=O)NCCCc2ccc(C)c(C)c2)ccc1O				
21.3	1.81			Cc1ccc(CCCNC(=O)Cc2cc(O)c(O)c(O)c2)cc1C		35	26.8	34.8
31	2.6	2400	2400	Cc1ccc(CCCNC(=O)Cc2ccc(O)c(O)c2)cc1C		6.03	2.4	3.3
> 300	19.4			Cc1ccc(CCCNC(=O)Cc2ccc(O)c(OC(C)C)c2)cc1C	34.2			
89.1	3.41			COc1cc(/C=C/C(=O)NCCCc2ccc(C)c(C)c2)cc(OC)c1O	5.4			
> 300	32			Cc1ccc(CCCNC(=O)Cc2ccc(O)c(Oc3ccccc3)c2)cc1C				
82.2	9.94			COc1cc(/C=C/C(=O)NCCCc2ccc(C)c(C)c2)ccc1O				
182	24			CCOc1cc(CC(=O)NCCCc2ccc(C)c(C)c2)ccc1O				
50.1	11.8			COc1cc(CC(=O)NCCCc2ccc(C)c(C)c2)cc(OC)c1O				
	4.68			Cc1c(C)c2c(c(C)c1O)CC[C@@](C)(CCC[C@H](C)CCC[C@H](C)CCCC(C)C)O2 [ALPHA-TOCOPHEROL]				
	4.03			Cc1cc(C(C)(C)C)c(O)c(C(C)(C)C)c1 [BUTYLATED HYDROXYTOLUENE]				
				Cc1c(C)c2c(c(C)c1O)CCC(C)(C(=O)O)O2 (stereo unspecified) [TROLOX]		330	431	202
